# Measured values taken from ChEMBL document CHEMBL1151323, “Use of on-flow LC/1H NMR for the study of an antioxidant fraction from Orophea enneandra and isolation of a polyacetylene, lignans, and a tocopherol derivative” (J Nat Prod, 1998).
# Calls of active or inactive are those of the source. The calls are words filed in the database; no cut-off is given here.
# What was measured:
# [1] = DPPH radical scavenging activity at 10 ug by TLC autographic assay; type: functional
# Method in brief: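 TLC autography on silica gel 60 F254 plates developed in petroleum ether–EtOAc (1:2), dried, then sprayed with 0.2% DPPH in MeOH. Plates were read 30 min after spraying; active zones show as yellow spots on a purple background.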
# [2] = system: Cladosporium cucumerinum; assay: Antifungal activity against Cladosporium cucumerinum at 20 ug; type: functional, organism-based
# [3] = Antioxidant activity against beta-carotene assessed as inhibition of bleaching at 10 ug; type: functional
# Method in brief: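 Silica gel 60 F254 TLC plates developed in petroleum ether–EtOAc (1:2), then dried and sprayed with 0.05% β-carotene in CHCl3. Plates were kept under UV 254 nm until the background discolored. Inhibition of bleaching was read on the plate.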
# [4] = system: Cladosporium cucumerinum; assay: Antifungal activity against Cladosporium cucumerinum at 10 ug; type: functional, organism-based
# [5] = DPPH radical scavenging activity at 10 ug by TLC autographic assay
# [6] = system: Cladosporium cucumerinum; assay: Antifungal activity against Cladosporium cucumerinum at 40 ug; type: functional, organism-based
SMILES,Activity [1],Activity [2],Activity [3],Activity [4],Activity [5],Activity [6]
COc1ccc([C@@H]2OC[C@@H]3[C@H]2CO[C@H]3c2ccc(OC)c(OC)c2)cc1OC,Active,Active,Active,,,
Clc1ccc(COC(Cn2ccnc2)c2ccc(Cl)cc2Cl)c(Cl)c1 (centres undefined),,,,Active,,
C/C(=C/CC/C(C)=C/CCC1(C)CCc2cc(O)cc(C)c2O1)C(=O)O (centres undefined),Active,,Active,,Active,Active
COc1cc([C@@H]2OC[C@@H]3[C@H]2CO[C@@H]3c2ccc(OC)c(OC)c2)ccc1O,Active,Active,Active,,,
COc1ccc([C@H]2OC[C@@H]3[C@H]2CO[C@H]3c2ccc(OC)c(OC)c2)cc1OC,Active,Active,Active,,,
